UPR XBP1 act: adaptive UPR (XBP1) activation. 330,000 tested, 0.33% active. activation, % at 20 µM. CHO-XBP1 luciferase reporter, IRE1-XBP1 UPR activation, luminescence; percent of tunicamycin response, DMSO as zero;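 active = versus positive control, 20 µM dose yields 30% or more activation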;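 note: 100% = tunicamycin at 10 µg/mL and 0% = DMSO only wells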
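Material: CHO cell line with stable XBP1 luciferase reporter; buffer or medium: F12 medium containing 10% fetal bovine serum; compound: single point, 20 µM final compound, 1% DMSO; incubation: 6 h treatment, 37 °C; measured by: glow luminescence from Steady-Glo reagent; evaluation: activation, % of tunicamycin; control set: tunicamycin high, DMSO low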
697 NFkB inh: lowers PMA/ionomycin-induced NF-kB signal in 697 B cells | 697 B-cell NF-kB luciferase reporter, 16 h | inhibition, % at 4 µM | 330,000 tested, 0.33% active; in the data active = inhibition above about 35%
CHOP UPR activ: apoptotic UPR (CHOP) activation. activation, % at 10 µM. CHO-CHOP luciferase reporter, luminescence; percent of tunicamycin response over DMSO baseline. AID 449763. 330,000 tested, 0.34% active;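 active = at 10 µM dose, activation of 40% or more, normalized to positive control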;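 note: 100% = tunicamycin at 10 µg/mL and 0% = DMSO alone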
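Dosing – one dose, 10 µM in 0.5% DMSO · System – CHO-CHOP cells, stable luciferase reporter of PERK-eIF2a-CHOP signalling · Input – 500 cells/well · Control set – tunicamycin 10 µg/mL final as positive, DMSO-only wells as negative · Timing – 6 h compound treatment, 37 °C · Measure – % activation vs tunicamycin · Technique – luminescence read with Steady-Glo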
Jurkat NFkB inh: inhibitors of the PMA/ionomycin-induced NF-kB reporter in Jurkat cells; PMA/ionomycin-induced NF-kB luciferase reporter, luminescence; inhibition, % at 4 µM; 330,000 tested, 0.53% active; AID 435003; in the data active = inhibition above about 50%
CHOP inh: blocks CHOP induction under ER stress. inhibition, % at 10 µM. 220,000 tested, 3.8% active. AID 2732. CHO-K1 CHOP-promoter luciferase, tunicamycin-induced, 15-18 h;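 active = compounds that reduced the stress-induced luciferase reporter signal by more than about 70% of percent inhibition, limit read from the data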;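 note: 0% = tunicamycin plus vehicle and 100% = wells without tunicamycin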
An asterisk follows results filed as active. Many of the other results were omitted from the sample, so hits are more common in it than they were.

CCCc1sc(N/N=C/c2ccccn2)nc1-c1ccc(F)cc1 was read as UPR XBP1 act 7, 697 NFkB inh -22, CHOP UPR activ 20, Jurkat NFkB inh -14 and CHOP inh 87*.
CC(=O)c1ccc(NC(=S)NC(C)c2ccc(Cl)cc2Cl)cc1 (centres undefined) was read as UPR XBP1 act -2, 697 NFkB inh -7, CHOP UPR activ 2, Jurkat NFkB inh 8 and CHOP inh 73*.
Screening O=C(Nc1ccc(NC(=O)c2cccc([N+](=O)[O-])c2)cc1)c1cccc([N+](=O)[O-])c1 returned UPR XBP1 act -2, 697 NFkB inh -17, CHOP UPR activ 1 and Jurkat NFkB inh -20.
`Cc1ccc(C(=O)Nc2nc3ccc(S(C)(=O)=O)cc3s2)s1` gave UPR XBP1 act 0, 697 NFkB inh -45, CHOP UPR activ 3, Jurkat NFkB inh -97 and CHOP inh -26.
Cn1cc(C(=O)CCl)c2ccccc21 was read as CHOP inh 88*.
CCc1nnc(NC(=O)c2c(-c3ccccc3)noc2C)s1 was read as UPR XBP1 act -3, 697 NFkB inh -2, CHOP UPR activ -1 and Jurkat NFkB inh 7.
`CCCn1cnc2c(c1=O)c1nc3ccccc3nc1n2CCC1=CCCCC1` gave CHOP inh 84*.
`COc1ccccc1Nc1nc(-c2sc(NC(=O)c3ccc([N+](=O)[O-])cc3)nc2C)cs1` gave UPR XBP1 act 32*, 697 NFkB inh -75, CHOP UPR activ 3, Jurkat NFkB inh -17 and CHOP inh 41.
Screening Cc1ccc(S(=O)(=O)c2c(C)nn(C(C)(C)C)c2OC(=O)C2CCCC2)cc1 returned UPR XBP1 act -1, 697 NFkB inh 4, CHOP UPR activ 0, Jurkat NFkB inh 4 and CHOP inh 77*.
For Cc1ccc(CSC(Nc2ccc(F)cc2)=C(C#N)C#N)cc1 the results were UPR XBP1 act -1, 697 NFkB inh 11, CHOP UPR activ 4, Jurkat NFkB inh -14 and CHOP inh 76*.
`O=C(Nc1ccccc1N1CCCC1)c1ccc(Br)o1` gave UPR XBP1 act 4, 697 NFkB inh -6, CHOP UPR activ 2, Jurkat NFkB inh -5 and CHOP inh 18.
For Cc1nnc2n(c1=O)N=C(c1ccc(Cl)cc1)CS2 the results were UPR XBP1 act 0, 697 NFkB inh -146, CHOP UPR activ -1, Jurkat NFkB inh -38 and CHOP inh 25.
COc1ccc(CCNC(=O)CCS(=O)(=O)c2cccc3nsnc23)cc1OC was read as UPR XBP1 act -1, 697 NFkB inh 2, CHOP UPR activ -1, Jurkat NFkB inh -6 and CHOP inh 78*.
`OC[C@H]1O[C@@H](n2cnc3cncnc32)[C@H](O)[C@@H]1O` gave CHOP inh 3.
CN1CC(c2ccc(Cl)c(Cl)c2)[C@@]2(COc3ccccc3C2=O)[C@@]12C(=O)Nc1ccccc12 (some centres undefined) was read as UPR XBP1 act 2, 697 NFkB inh -7, CHOP UPR activ 1, Jurkat NFkB inh -11 and CHOP inh 74*.
For Clc1ccc(SCc2nc3ccccc3[nH]2)cc1 the results were UPR XBP1 act 2, 697 NFkB inh -24, CHOP UPR activ 2, Jurkat NFkB inh -37 and CHOP inh -27.
`Cc1cc(C)n(-c2nc(NCCO)c3c4c(sc3n2)CCCC4)n1` gave UPR XBP1 act 3, 697 NFkB inh -9, CHOP UPR activ 3, Jurkat NFkB inh -19 and CHOP inh -65.
O=C(c1c(F)c(F)c(F)c(F)c1F)N1CCN(c2cccc(C(F)(F)F)c2)CC1 was read as UPR XBP1 act 1, 697 NFkB inh 9, CHOP UPR activ 0, Jurkat NFkB inh -9 and CHOP inh 82*.
Cc1ccc(NC(=O)CSc2nc3ccc(Nc4nc(N5CCOCC5)nc(N5CCOCC5)n4)cc3s2)cc1 was read as UPR XBP1 act 78*, 697 NFkB inh -16, CHOP UPR activ 4 and Jurkat NFkB inh 1.
CCOC(=O)c1c(-c2ccc(-c3ccccc3)cc2)csc1NC(=O)C1C2CCC(O2)C1C(=O)O (centres undefined) was read as UPR XBP1 act -3, 697 NFkB inh 0, CHOP UPR activ -1, Jurkat NFkB inh -11 and CHOP inh 88*.
COc1ccc(CCNC(=O)c2ccc3c(c2)NC(=O)C(CSCc2cc(C)ccc2C)N3)cc1OC (centres undefined) was read as UPR XBP1 act 0, 697 NFkB inh 9, CHOP UPR activ 0 and Jurkat NFkB inh 0.
Screening Cc1cc2nnc(SCC(=O)NCc3cccs3)n2c2ccccc12 returned UPR XBP1 act 2, 697 NFkB inh -22, CHOP UPR activ -1, Jurkat NFkB inh 46 and CHOP inh 19.
`O=C(NNC(=O)c1n[nH]c2ccccc12)c1ccccc1` gave UPR XBP1 act 5, 697 NFkB inh 2, CHOP UPR activ 4 and Jurkat NFkB inh 11.
Cc1cc(C)c(C)c(OCC(=O)NCc2nc(-c3ccccc3)no2)c1 was read as UPR XBP1 act 1, 697 NFkB inh 14, CHOP UPR activ 2, Jurkat NFkB inh 0 and CHOP inh 86*.
For O=S(=O)(c1ccc(Cl)cc1)N1CCNCC1 the results were UPR XBP1 act -1, 697 NFkB inh 3, CHOP UPR activ 0, Jurkat NFkB inh 6 and CHOP inh -9.
Cc1nc2cc(-c3ccccc3)nn2c(C)c1CCC(=O)N1CCN(c2ccccn2)CC1 was read as CHOP inh 71*.
Screening COc1ccc(OCC(=O)Nc2ccncc2)cc1 returned UPR XBP1 act -3, 697 NFkB inh 13, CHOP UPR activ -1, Jurkat NFkB inh 5 and CHOP inh 1.
`O=c1c2ccccc2c(-c2cccc(C(F)(F)F)c2)nn1-c1ccccc1` gave UPR XBP1 act -4, 697 NFkB inh -3, CHOP UPR activ 1, Jurkat NFkB inh -1 and CHOP inh 29.
`COc1ccc(N/C=C\C(=O)c2ccc3ccccc3c2)cc1` gave UPR XBP1 act 0, 697 NFkB inh -141, CHOP UPR activ 6 and Jurkat NFkB inh -115.
For CCCCCCCCCC[n+]1cccc2c3ccccc3ccc21 the results were CHOP inh 106*.

Assay outcomes (PubChem)
